# Screens as filed in PubChem BioAssay.
# Sampled rows, rich in hits. Any-hit rate of the full collection: about 2.3%.
# MCL1 BIM primary = disrupts human MCL1 binding to BIM-BH3 peptide; actives 0.68% (n = 320,000); inhibition, % at 10.9 µM; Q07820; AID 2057; GST-MCL1 / FITC-Bim-BH3 fluorescence polarization;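 active = inhibition above the mean inhibition of all tested compounds plus 3 SD, set per campaign, cut at about 40% in these data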;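 note: 0% = DMSO wells and 100% = unlabeled Bim-BH3 peptide control; higher means more loss of mP so more displacement of Bim peptide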
# T cell modulator = modulates CD8 T cell binding to vesicles; 2C CD8+ T cell-vesicle binding, flow cytometry; active compounds read low; response (vesicle binding), % at 7 µM; actives 0.068% (n = 330,000);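 active = response, share of CD8 T cells binding vesicles, and their 90th percentile fluorescence all below set limits, cut at about 80% in these data, passing the limit was not always enough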;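 note: values below 100% mean blocked vesicle binding to the CD8+ T cells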
#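 Incubation: binding step 1.5 h, 37 °C, antibody labelling 20 min, ice; system: murine 2C transgenic CD8+ T lymphocytes; technique: cytometric PE anti-B7-1 and Alexa647 anti-CD8 signals after 1% paraformaldehyde fixation; also added: QL9-charged Drosophila Ld/ICAM-1/B7-1 vesicles; control set: naked versus QL9-loaded vesicles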
# DSG3 Ab inh = inhibitors of pemphigus antibody binding to human desmoglein-3; P32926; DSG3-coupled beads, scFv-anti-DSG3-GFP binding, flow cytometry; active compounds read low; binding (percent of control), % at 10 µM; actives 0.48% (n = 310,000); AID 588358;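 active = binding more than 3 SD below its plate's average and above zero; inconclusive = below that plate limit but binding exactly zero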;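 note: hits lower antibody fragment binding to DSG3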
# Target sequence (P32926 whole entry, looked up, the tested form may be a part): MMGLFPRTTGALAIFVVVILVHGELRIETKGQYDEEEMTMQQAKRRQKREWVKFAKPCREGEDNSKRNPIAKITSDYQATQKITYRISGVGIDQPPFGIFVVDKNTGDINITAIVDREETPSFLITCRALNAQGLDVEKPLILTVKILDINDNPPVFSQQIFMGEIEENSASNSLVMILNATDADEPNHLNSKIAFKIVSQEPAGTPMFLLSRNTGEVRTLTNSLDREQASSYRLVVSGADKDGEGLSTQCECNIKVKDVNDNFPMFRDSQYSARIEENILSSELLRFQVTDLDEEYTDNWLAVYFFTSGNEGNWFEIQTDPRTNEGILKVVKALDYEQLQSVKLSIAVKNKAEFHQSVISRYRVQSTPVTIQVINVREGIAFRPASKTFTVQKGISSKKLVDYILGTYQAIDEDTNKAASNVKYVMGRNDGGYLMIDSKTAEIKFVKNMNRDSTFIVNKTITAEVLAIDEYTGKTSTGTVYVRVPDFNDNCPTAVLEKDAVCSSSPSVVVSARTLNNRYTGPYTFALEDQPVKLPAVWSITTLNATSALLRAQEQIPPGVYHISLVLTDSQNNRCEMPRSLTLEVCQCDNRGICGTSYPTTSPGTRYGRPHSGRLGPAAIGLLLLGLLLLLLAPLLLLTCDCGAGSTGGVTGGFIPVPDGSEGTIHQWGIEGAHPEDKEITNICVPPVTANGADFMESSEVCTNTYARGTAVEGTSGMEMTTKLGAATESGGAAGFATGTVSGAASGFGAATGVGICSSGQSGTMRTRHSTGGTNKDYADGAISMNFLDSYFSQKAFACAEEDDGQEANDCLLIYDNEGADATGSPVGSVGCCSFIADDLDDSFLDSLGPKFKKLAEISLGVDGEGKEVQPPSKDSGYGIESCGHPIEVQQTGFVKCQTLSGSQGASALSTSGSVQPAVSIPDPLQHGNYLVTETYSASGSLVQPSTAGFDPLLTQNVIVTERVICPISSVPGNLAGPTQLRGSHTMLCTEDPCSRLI
# Bim-Mcl-1 = inhibitors of Bim-Mcl-1 interaction, human; Q07820; actives 0.1% (n = 190,000); inhibition, % at 10 µM; Bead-based flow cytometry, Bim peptide-Mcl-1 binding; in the data active = inhibition above about 40%;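 note: 0% = no compound tracer wells and 100% = peptide blocker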
# Mcl1-Bid inh = Mcl-1/Bid interaction inhibition. TR-FRET Mcl-1/Bid-Dy647 peptide binding, 1536-well. inhibition, % at 21.7 µM. actives 0.97% (n = 220,000). AID 1021;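 active = compounds that cut the binding signal by more than half at the single screening dose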;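 note: His-tagged Mcl-1 with europium anti-His antibody binding Bid BH3 peptide; 0% = Mcl-1 plus peptide wells and 100% = peptide-only wells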
# Mcl1 Noxa PPI = disrupts binding of human Mcl-1 to Noxa peptide; Q07820; TR-FRET Mcl-1/Noxa peptide binding, 2 h; inhibition, % at 21.7 µM; actives 1.5% (n = 220,000); AID 1022;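 active = compounds that cut the protein-peptide binding signal by more than 50% relative to plate controls in a single-dose test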;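 note: His-tagged Mcl-1 with rhodamine Noxa BH3 peptide and terbium anti-His antibody; 0% = Mcl-1 plus Noxa peptide wells and 100% = peptide-only wells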
# Active calls of the source: *; i = inactive; ? = inconclusive; · = not tested or not shown.
SMILES,MCL1 BIM primary,T cell modulator,DSG3 Ab inh,Bim-Mcl-1,Mcl1-Bid inh,Mcl1 Noxa PPI
COc1ccccc1NS(=O)(=O)c1cc(C(=O)N2CCCC2)ccc1F,·,·,109.1,·,·,·
O=C(Cc1cccs1)N/N=C/c1ccco1,-2.4,215.2,98.4,-5.0,-13.3,10.7
O=C(Nc1ccc2ccccc2c1)NC1CCS(=O)(=O)C1 (centres undefined),7.3,272.2,96.4,-2.0,-15.6,9.4
CCN1CCN(C(c2cccs2)C(C)NC(=O)c2cccc(OC)c2OC)CC1 (centres undefined),4.2,417.8,101.0,-5.0,-43.1,52.2*
COc1ccc(Cc2nc3ccc(C(=O)NC4CCOC4)cc3o2)cc1 (centres undefined),-6.1,340.5,·,·,·,·
COc1cccc(N(CC(=O)N2CCN(C)CC2)S(=O)(=O)c2ccccc2)c1,2.4,269.5,98.6,1.0,59.8*,3.7
Cc1cc(C)cc(-c2nnc(SCC(=O)c3ccc4c(c3)OCCO4)o2)c1,-3.5,339.9,93.8,-1.0,-3.0,-10.9
CCN(CC)C(=O)c1c(C)[nH]c(=S)c(C#N)c1-c1ccco1,8.2,88.1,103.0,-1.0,-82.6,58.9*
Cc1ccccc1C(=O)N1CCC(C(=O)Nc2ccc(S(=O)(=O)N3CCCCC3)cc2)CC1,-20.4,587.4,94.8,·,·,·
CN(CC(=O)O/N=C(\N)c1ccc([N+](=O)[O-])cc1)S(=O)(=O)c1ccccc1,0.9,176.9,107.2,95.0*,11.5,83.1*
O=[N+]([O-])c1ccc2[nH]nc(-c3ccccc3)c2c1,-1.3,i,130.2,44.0*,0.4,23.0
CCC(CC)=N/N=C/c1c(O)n(CC)c2cc(C3=NNC(=O)CC3)ccc12,4.7,171.7,108.4,9.0,65.7*,48.8
Cc1csc2nc(CSc3nc4ccccc4o3)cn12,19.6,143.9,100.4,-4.0,20.3,51.1*
COc1ccc(-n2sc3ccc(F)cc3c2=O)cc1,23.2,0.0,50.3*,·,·,·
O=C(NCc1ccncc1)C(=O)NCC1OCCN1S(=O)(=O)c1cc(F)ccc1F (centres undefined),3.4,387.4,·,·,·,·
C[C@@H]1CCCCO[C@H](CN(C)C(=O)Cc2ccccc2)[C@@H](C)CN([C@H](C)CO)C(=O)c2cc(N(C)C)ccc2O1,·,·,110.1,·,·,·
CCOc1ccc(C(=O)C[n+]2cccc3cc(C)ccc32)cc1,45.5*,394.7,193.7,·,·,·
COCCCNC(=O)/C(C#N)=C/c1c(N2CCN(c3ccccc3)CC2)nc2ccccn2c1=O,9.8,235.0,99.6,·,·,·
CCCSc1nnc(NC(=O)CSc2sc3c(O)cc(=O)[nH]c3c2C#N)s1,39.0,328.1,102.5,·,·,·
CC(C)(C)N(Cc1ccccc1)C(=O)COC(=O)CCN1C(=O)C2CC=CCC2C1=O (centres undefined),·,·,103.7,·,·,·
CCOc1cc(C=O)ccc1OS(=O)(=O)c1ccc(NC(C)=O)cc1,-1.1,116.0,87.5,-1.0,52.0*,38.8
O=C(CN1CCN(S(=O)(=O)c2ccc(Cl)c(Cl)c2)CC1)N1CCCC1,-0.6,200.5,98.2,·,·,·
Nc1nc(N2CCCCC2)nc(N(c2ccccc2)c2ccccc2)n1,-1.8,224.8,100.0,1.0,-12.7,7.5
Cc1ccc(CNc2ncc(-c3ccc4c(c3)OCO4)n2C)cc1,6.0,437.3,104.4,0.0,13.3,17.9
O=C(Nc1ccc(N2CCCCC2)cc1)c1ccccc1,-0.3,583.0,125.8,0.0,-22.7,35.5
SMILES,MCL1 BIM primary,T cell modulator,DSG3 Ab inh,Bim-Mcl-1,Mcl1-Bid inh,Mcl1 Noxa PPI
O=c1cc2oc3cc(O)c(O)cc3c(-c3ccccc3O)c-2cc1O,·,·,74.3*,·,9.7,49.7
Cc1cc(NC(=O)Nc2cccc(Cl)c2)n(-c2ccccn2)n1,5.3,367.8,·,·,·,·
CCCN(C1CCS(=O)(=O)C1)S(=O)(=O)c1cc(OC)ccc1OC (centres undefined),5.9,82.1,111.7,·,·,·
CN(c1ccc(OCC(=O)OCC(=O)c2c(N)n(C)c(=O)n(C)c2=O)cc1)S(=O)(=O)c1ccc2ccccc2c1,-6.2,254.2,97.5*,3.0,1.1,7.5
CCn1c2ccccc2nc2cc3c(cc21)c(Cl)c(=O)c1ccccc13,·,·,98.9,·,·,·
CCn1c(SCC(=O)NCC2CCCO2)nnc1-c1c[nH]c2ccccc12 (centres undefined),-1.5,0.0*,103.9,-2.0,-15.8,-2.0
N=C1S/C(=C\c2ccc(-c3cccc(Cl)c3)o2)C(=O)N1c1nccs1,0.6,591.7,74.2,0.0,90.6*,87.6*
O=C(CN1CCN(C(=O)c2ccco2)CC1)Nc1c2c(nc3c1CCC3)CCCC2,·,·,97.0,-5.0,50.5*,-19.2
O=C(Cc1cccs1)N/N=C/C=C\c1ccco1,38.7,190.6,90.8,-2.0,-17.0,90.2*
O=[N+]([O-])c1ccc(-c2cn(-c3ccc(Cl)cc3)c(=S)[nH]2)cc1,-3.2,420.5,94.8,13.0,68.2*,90.5*
CCCC(=O)C1=C(O)C(C(=O)OC)C(C)(C)CC1=Nc1ccc(N)cc1 (centres undefined),-0.2,315.5,106.2,0.0,-29.5,26.9
C=CCSc1nnc2nc3c(nn12)c1cc(C)ccc1n3CC=C,7.7,152.2,-30.0*,15.0,-18.5,6.6
CCOC(=O)C(C(C)=O)c1c(Br)c(O)c(O)c2c(C(=O)c3ccc(C)cc3)coc12 (centres undefined),25.9,381.5,96.4,4.0,19.7,67.5*
O=C(c1ccc2c(=O)n(-c3ccccc3)c(=S)[nH]c2c1)N1CCN(c2ccccc2)CC1,11.9,316.3,·,·,·,·
Cc1nonc1NC(=O)CSc1nnc(N)s1,2.4,292.0,104.5,·,·,·
C=CCSc1nc(N)c(C#N)c(-c2ccccc2)c1C#N,-0.3,110.4,81.5*,-2.0,-23.9,-36.4
Cn1cnnc1SCc1cccc(Br)c1,-6.6,558.3,41.1*,-1.0,-19.7,10.2
CCOc1ccc(C2CC(c3ccccc3C)n3nc(N)nc3N2)cc1 (centres undefined),3.5,52.8*,105.2,-2.0,-7.0,20.2
O=c1nc2c(O)cccn2c2c1c(=O)[nH]c1ccccc12,·,·,98.1,21.0,-83.4,60.6*
C/C(=N/O)c1ccc2c(c1)OCCOCCOc1cc(/C(C)=N/O)ccc1OCCOCCO2,2.0,298.1,104.5,0.0,21.1,59.3*
CCOc1cc(NC(=O)c2ccccn2)c(OCC)cc1NC(=O)c1cccc(C)c1,13.3,335.7,74.3*,0.0,-44.0,11.7
Cc1ccc(CNc2ncnc3c2cnn3C2CCCCO2)cc1 (centres undefined),·,·,94.6,·,·,·
CCC(=O)Oc1ccc(C(=O)Nc2cccc(C(=O)NC(C)(C)C)c2)cc1,5.0,172.2,86.7*,0.0,-12.4,9.5
Cc1ccc(-c2nn3c(C)nnc3s2)cc1NC(=O)C(C)C,-3.1,205.4,81.8*,0.0,-27.5,-20.9
